In experiment [1] the target is T1, D(2) dopamine receptor (Homo sapiens, UniProt P14416). In words: The compound was tested for CNS binding affinity towards Dopamine receptor D2 from cloned Human membranes. The procedure, abridged: (§1)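 Radioligand binding on membranes from cloned human receptors (5-HT1A, 5-HT2A, D2, D4). Ki values reported.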
Experiment [2] concerns the target T2, D(4) dopamine receptor (Homo sapiens, UniProt P21917).
T2 sequence (P21917 whole entry): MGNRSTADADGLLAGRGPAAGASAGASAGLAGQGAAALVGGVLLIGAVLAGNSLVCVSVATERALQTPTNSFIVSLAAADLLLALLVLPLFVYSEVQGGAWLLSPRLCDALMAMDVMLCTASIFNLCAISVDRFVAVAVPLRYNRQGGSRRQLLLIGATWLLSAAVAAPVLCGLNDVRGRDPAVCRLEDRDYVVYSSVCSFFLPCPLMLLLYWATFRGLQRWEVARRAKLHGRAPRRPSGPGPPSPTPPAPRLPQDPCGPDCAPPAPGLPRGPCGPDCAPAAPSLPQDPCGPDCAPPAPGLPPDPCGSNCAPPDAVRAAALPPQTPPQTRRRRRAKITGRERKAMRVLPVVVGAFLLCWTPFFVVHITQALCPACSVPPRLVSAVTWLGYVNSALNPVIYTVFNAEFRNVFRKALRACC
Nature of the experiment: The compound was tested for CNS binding affinity towards Dopamine receptor D4 from cloned Human membranes. In outline:
as §1

The target in experiment [3] is T3, 5-hydroxytryptamine receptor 1A (Homo sapiens, UniProt P08908).
T3 sequence (P08908 whole entry): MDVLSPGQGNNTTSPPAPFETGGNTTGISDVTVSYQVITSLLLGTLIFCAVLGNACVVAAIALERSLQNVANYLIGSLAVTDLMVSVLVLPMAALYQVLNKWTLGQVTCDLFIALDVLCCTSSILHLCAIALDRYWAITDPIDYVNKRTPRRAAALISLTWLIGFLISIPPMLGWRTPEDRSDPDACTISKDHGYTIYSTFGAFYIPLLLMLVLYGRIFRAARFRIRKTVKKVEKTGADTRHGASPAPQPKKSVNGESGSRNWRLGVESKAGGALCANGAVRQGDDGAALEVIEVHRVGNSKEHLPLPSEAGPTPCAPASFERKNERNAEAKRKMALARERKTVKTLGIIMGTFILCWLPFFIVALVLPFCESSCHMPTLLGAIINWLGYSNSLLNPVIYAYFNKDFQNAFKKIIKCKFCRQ
In words: The compound was tested for CNS binding affinity towards 5-hydroxytryptamine 1A receptor from cloned Human membranes. In outline: as §1

For experiment [4], the target named is 5-hydroxytryptamine receptor 1B (Gorilla gorilla, UniProt Q9N2B7). Nature of the experiment: The compound was tested for CNS binding affinity towards 5-hydroxytryptamine 1B receptor from cloned gorilla membranes expressed in cultured HEK 293 cells. In kind it is cell-based, HEK293.
Chain of 5-hydroxytryptamine receptor 1B (Q9N2B7 whole entry): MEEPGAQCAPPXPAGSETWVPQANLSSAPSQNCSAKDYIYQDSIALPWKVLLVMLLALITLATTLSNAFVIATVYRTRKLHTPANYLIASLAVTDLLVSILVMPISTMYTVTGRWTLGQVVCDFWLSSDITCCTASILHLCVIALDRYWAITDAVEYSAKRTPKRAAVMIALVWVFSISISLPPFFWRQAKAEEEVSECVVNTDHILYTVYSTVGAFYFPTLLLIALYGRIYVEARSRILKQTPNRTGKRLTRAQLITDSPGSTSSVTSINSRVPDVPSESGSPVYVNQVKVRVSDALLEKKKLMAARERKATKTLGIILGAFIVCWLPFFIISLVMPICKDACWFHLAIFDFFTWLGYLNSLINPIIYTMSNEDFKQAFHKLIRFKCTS
Experiment [5] addresses T4, 5-hydroxytryptamine receptor 2A (Homo sapiens, UniProt P28223). In words: The compound was tested for CNS binding affinity towards 5-hydroxytryptamine 2A receptor from cloned Human membranes.
In experiment [6] the target is T4, 5-hydroxytryptamine receptor 2A. In words: The compound was tested for CNS binding affinity towards 5-hydroxytryptamine 2A receptor from cloned Human membranes. In outline:
as §1

The target in experiment [7] is T2, D(4) dopamine receptor. In words: The compound was tested for CNS binding affinity towards Dopamine receptor D4 from cloned Human membranes; Inactive.
For experiment [8], the system named is Cavia porcellus. Nature of the experiment: The compound (100umol/kg, sc) was tested for hypothermic response for 30 mins in Guinea pig. It counts as functional. The procedure, abridged: (§2)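 Guinea pigs dosed subcutaneously. Body temperature change read at 30 and 60 min after dosing. Response given as the difference in °C from vehicle-treated controls, as mean ± SEM, n = 4-5 per group. Significance tested against vehicle.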

Experiment [9] deals with Cavia porcellus. Nature of the experiment: The compound (50umol/kg, sc) was tested for hypothermic response for 60 mins and in Guinea pig. It counts as functional. In outline:
as §2

Experiment [10] relates to Cavia porcellus. Nature of the experiment: The compound (25umol/kg, sc) was tested for hypothermic response for 30 mins in Guinea pig. It counts as functional. The procedure, abridged:
as §2

Experiment [11] has as its system Cavia porcellus. In words: The compound (100umol/kg, sc) was tested for hypothermic response for 60 mins and in Guinea pig. In kind it is functional. The procedure, abridged:
as §2

Experiment [12] relates to Cavia porcellus. Nature of the experiment: The compound (25umol/kg, sc) was tested for hypothermic response for 60 mins and in Guinea pig. It counts as functional. The procedure, abridged:
as §2

For experiment [13], the system named is Cavia porcellus. In words: The compound (50umol/kg, sc) was tested for hypothermic response for 30 mins in Guinea pig. It counts as functional. The procedure, abridged: as §2
The test system of experiment [14] is Cavia porcellus. Nature of the experiment: The compound (25umol/kg, sc) was tested for hypothermic response for 60 mins in Guinea pig. In kind it is functional. The procedure, abridged: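 Guinea pigs received compound subcutaneously (doses 25–100 μmol/kg across groups), and body temperature change was read at 30 and 60 min after dosing. The hypothermic response is the difference in °C from vehicle-treated controls, reported as mean ± SEM (n = 4–5), with significance tested against vehicle.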

The target of experiment [15] is T2, D(4) dopamine receptor. Nature of the experiment: The compound was tested for CNS binding affinity towards Dopamine receptor D4 from cloned Human membranes. The procedure, abridged:
as §1

Experiment [16] has as its target T1, D(2) dopamine receptor. In words: The compound was tested for CNS binding affinity towards Dopamine receptor D2 from cloned Human membranes. The procedure, abridged:
as §1

Experiment [17] has as its target T3, 5-hydroxytryptamine receptor 1A. In words: The compound was tested for CNS binding affinity towards 5-hydroxytryptamine 1A receptor from cloned Human membranes. The procedure, abridged:
as §1

T1 sequence (P14416 whole entry): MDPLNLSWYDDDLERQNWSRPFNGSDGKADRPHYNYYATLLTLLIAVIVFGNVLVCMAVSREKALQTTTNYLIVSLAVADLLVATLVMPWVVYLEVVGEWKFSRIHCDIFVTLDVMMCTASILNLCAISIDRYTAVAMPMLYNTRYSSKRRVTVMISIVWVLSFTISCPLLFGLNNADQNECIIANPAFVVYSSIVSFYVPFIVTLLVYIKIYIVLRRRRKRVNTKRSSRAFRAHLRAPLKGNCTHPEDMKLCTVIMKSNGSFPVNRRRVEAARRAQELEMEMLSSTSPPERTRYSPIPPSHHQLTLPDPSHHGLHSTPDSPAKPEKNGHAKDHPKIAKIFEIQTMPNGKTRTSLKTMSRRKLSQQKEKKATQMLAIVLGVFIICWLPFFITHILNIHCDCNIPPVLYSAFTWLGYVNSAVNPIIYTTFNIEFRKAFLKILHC
T4 sequence (P28223 whole entry): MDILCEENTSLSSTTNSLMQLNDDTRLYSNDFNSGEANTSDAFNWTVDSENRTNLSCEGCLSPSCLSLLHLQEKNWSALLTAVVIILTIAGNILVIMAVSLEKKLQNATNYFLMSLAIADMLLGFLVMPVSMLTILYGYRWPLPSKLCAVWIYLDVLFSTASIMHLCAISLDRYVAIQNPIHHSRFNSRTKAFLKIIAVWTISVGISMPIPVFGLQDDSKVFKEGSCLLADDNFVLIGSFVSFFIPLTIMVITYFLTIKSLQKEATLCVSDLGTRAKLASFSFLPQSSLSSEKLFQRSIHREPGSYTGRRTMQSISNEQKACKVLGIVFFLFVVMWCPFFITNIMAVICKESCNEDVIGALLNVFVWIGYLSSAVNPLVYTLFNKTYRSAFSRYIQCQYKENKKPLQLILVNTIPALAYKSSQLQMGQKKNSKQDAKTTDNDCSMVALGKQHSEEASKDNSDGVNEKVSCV

Take `COc1ccc(N2CCN(CCC3OCCc4ccccc43)CC2)cc1` (configuration not stated): the inhibition constant Ki was 1430 nM on D(2) dopamine receptor [1]; 2.4 nM on D(4) dopamine receptor [2]; 899 nM in experiment [3]; 7240 nM in experiment [4]; 76 nM in experiment [5].

As for `CNC(=O)c1ccc2c(c1)CCO[C@@H]2CCN1CCN(c2ccc(OC)cc2)CC1`, the Ki on D(2) dopamine receptor [1] was 158 nM; in experiment [6], 586 nM; in [3] it was over 3360 nM; in experiment [4], 150000 nM; on D(4) dopamine receptor [7] it was “Not Active”.

For `CNC(=O)c1ccc2c(c1)CCO[C@H]2CCN1CCN(c2ccc(OC)cc2)CC1`, the Ki is 241 nM at D(2) dopamine receptor [1]; over 3700 nM on D(4) dopamine receptor [2]; 1090 nM in experiment [3]; 5780 nM in [4]; 168 nM in [5]. For the same molecule, the Hypothermic effect in the experiment with Cavia porcellus [8] was -1.38 °C; with Cavia porcellus [9], -2.34 °C; with Cavia porcellus [10] it was -0.8 °C; in the experiment on Cavia porcellus [11], -1.52 °C; with Cavia porcellus [12] it was -0.54 °C; with Cavia porcellus [13] it was -1.84 °C.

Turning to `COc1ccc(N2CCN(CC[C@@H]3OCCc4cc(C(N)=O)ccc43)CC2)cc1`, the Ki was 325 nM at D(2) dopamine receptor [1], 967 nM in experiment [3], 3020 nM in [4] and “Not Active” at D(4) dopamine receptor [7]. Besides, the figures for the Hypothermic effect in the experiment with Cavia porcellus [9] and in the experiment on Cavia porcellus [13] were -1.14 °C and -1.42 °C, respectively.

Consider `CNS(=O)(=O)Cc1ccc2[nH]cc(CCN(C)C)c2c1`, for which, in the experiment on Cavia porcellus [14], the Hypothermic effect is -0.14. Also, the Ki was over 218 nM on D(2) dopamine receptor [1] and “Not Active” at D(4) dopamine receptor [7].

With `COc1ccc(N2CCN(CC[C@H]3OCCc4cc(C(N)=O)ccc43)CC2)cc1`, the figures for the Ki (on D(2) dopamine receptor [1]; in experiment [3]; in experiment [4]) were 386 nM, over 3360 nM and 26000 nM, respectively.

Regarding `COc1ccc(N2CCN(CCC3OCCc4cc(C(N)=O)ccc43)CC2)cc1` (configuration not stated), the Ki at D(4) dopamine receptor [15] turned out to be 1050 nM; in [4], 5860 nM; on D(2) dopamine receptor [16] it was 348 nM; in experiment [17] it was 2460 nM.

By Ki is commonly meant a measure of affinity in units of concentration, obtained from inhibition or displacement.

The record behind these values is ChEMBL document CHEMBL1131250 (J Med Chem, 1998).
